According to ChEMBL document CHEMBL1147539, “Synthesis and biological evaluation of novel, selective, nonsteroidal glucocorticoid receptor antagonists” (Bioorg Med Chem Lett, 2004):

Tests used:
Progesterone receptor = biological target: T1, Progesterone receptor (Homo sapiens, UniProt P06401); test: Displacement of [3H]progesterone from human Progesterone receptor
T1 sequence (P06401 whole entry): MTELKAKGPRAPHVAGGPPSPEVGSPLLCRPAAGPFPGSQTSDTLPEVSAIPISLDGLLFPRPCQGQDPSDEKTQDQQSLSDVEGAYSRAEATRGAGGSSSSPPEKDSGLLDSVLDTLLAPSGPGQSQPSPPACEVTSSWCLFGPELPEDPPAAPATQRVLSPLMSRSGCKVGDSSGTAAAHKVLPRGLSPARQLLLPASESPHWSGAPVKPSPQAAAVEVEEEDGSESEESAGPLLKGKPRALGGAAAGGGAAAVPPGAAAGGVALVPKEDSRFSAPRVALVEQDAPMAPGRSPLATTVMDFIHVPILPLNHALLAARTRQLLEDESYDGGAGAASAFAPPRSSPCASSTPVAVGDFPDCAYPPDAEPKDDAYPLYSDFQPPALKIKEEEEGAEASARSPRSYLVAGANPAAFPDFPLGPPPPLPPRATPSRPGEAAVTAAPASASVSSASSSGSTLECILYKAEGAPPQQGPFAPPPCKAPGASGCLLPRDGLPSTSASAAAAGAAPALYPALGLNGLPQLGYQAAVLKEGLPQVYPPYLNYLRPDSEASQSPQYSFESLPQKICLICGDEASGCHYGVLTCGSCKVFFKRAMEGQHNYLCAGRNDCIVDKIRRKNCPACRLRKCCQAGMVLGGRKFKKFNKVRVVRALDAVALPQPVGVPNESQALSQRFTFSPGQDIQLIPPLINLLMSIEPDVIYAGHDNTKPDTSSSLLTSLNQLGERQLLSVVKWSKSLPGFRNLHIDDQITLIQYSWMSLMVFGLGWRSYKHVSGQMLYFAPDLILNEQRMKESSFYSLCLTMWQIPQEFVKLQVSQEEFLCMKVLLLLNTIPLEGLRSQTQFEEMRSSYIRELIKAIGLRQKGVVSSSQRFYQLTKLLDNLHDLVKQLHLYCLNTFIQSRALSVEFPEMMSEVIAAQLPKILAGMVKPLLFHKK
Summary of the method: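 Human steroid receptor (PR, MR, AR, ERα) binding measured by radioligand displacement, with IC50s determined in duplicate. Values without a range come from a single experiment, and values with a range are geometric means of repeat experiments.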

Glucocorticoid receptor [1] = biological target: T2, Glucocorticoid receptor (Homo sapiens, UniProt P04150)
T2 sequence (P04150 whole entry): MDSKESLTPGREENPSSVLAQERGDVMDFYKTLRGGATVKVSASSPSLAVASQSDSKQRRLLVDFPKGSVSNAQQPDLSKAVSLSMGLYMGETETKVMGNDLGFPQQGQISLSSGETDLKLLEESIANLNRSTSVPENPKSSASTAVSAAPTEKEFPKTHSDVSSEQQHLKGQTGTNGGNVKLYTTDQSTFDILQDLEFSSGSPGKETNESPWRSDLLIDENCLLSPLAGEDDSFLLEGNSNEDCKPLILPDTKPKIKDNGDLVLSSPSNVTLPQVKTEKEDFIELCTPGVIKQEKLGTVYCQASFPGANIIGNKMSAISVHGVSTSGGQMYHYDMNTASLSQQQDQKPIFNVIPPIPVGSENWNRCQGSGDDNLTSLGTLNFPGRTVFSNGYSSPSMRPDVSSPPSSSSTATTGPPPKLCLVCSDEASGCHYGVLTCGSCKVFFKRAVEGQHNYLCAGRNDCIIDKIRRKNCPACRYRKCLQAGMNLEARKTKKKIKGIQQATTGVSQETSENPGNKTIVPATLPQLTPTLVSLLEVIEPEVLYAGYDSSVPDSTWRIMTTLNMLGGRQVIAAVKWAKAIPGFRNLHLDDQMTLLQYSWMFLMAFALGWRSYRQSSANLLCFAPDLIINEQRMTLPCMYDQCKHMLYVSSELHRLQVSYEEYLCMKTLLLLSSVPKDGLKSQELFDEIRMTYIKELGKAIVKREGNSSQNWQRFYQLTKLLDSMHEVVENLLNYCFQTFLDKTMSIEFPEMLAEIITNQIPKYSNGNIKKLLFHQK

Glucocorticoid receptor [2] = biological target: T2, Glucocorticoid receptor; test: Effect on human Glucocorticoid receptor (GR) in a whole cell assay to measure functional cellular GR-antagonism (GRAF)
Glucocorticoid receptor [3] = biological target: T2, Glucocorticoid receptor; test: Displacement of [3H]dexamethasone from human Glucocorticoid receptor (GR); Value ranges from 3-4 nM
Summary of the method: (§1)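 Binding to human GR; IC50 reported as the geometric mean of two experiments (three for some values), each run in duplicate, with the range of the experiments given.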

Glucocorticoid receptor [4] = biological target: T2, Glucocorticoid receptor; test: Displacement of [3H]dexamethasone from human Glucocorticoid receptor (GR); […]
Glucocorticoid receptor [5] = biological target: T2, Glucocorticoid receptor; test: Displacement of [3H]dexamethasone from human Glucocorticoid receptor (GR); Value ranges from 6-7 nM; summary of the method: as §1
Glucocorticoid receptor [6] = biological target: T2, Glucocorticoid receptor; test: Displacement of [3H]dexamethasone from human Glucocorticoid receptor (GR); Value ranges from 70-92 nM

Structure (SMILES)	IC50 (Progesterone receptor)	IC50 (Glucocorticoid receptor [2])	IC50 (Glucocorticoid receptor [3])	IC50 (Glucocorticoid receptor [4])	IC50 (Glucocorticoid receptor [5])	IC50 (Glucocorticoid receptor [6])	IC50 (Glucocorticoid receptor [1])
COc1cccc2c1-c1ccc(NS(C)(=O)=O)cc1C(c1cccs1)O2 (stereo not drawn)	450 nM	66 nM					7 nM
COc1cccc2c1-c1ccc(NS(C)(=O)=O)cc1C(c1cccc(F)c1)O2 (stereo not drawn)	476 nM	76 nM	3 nM				
CCOc1cccc2c1-c1ccc(NS(C)(=O)=O)cc1C(c1ccccc1)O2 (stereo not drawn)	6900 nM	308 nM				81 nM	

Further molecules by falling IC50 (Progesterone receptor), results first:

IC50 (Progesterone receptor)	IC50 (Glucocorticoid receptor [2])	IC50 (Glucocorticoid receptor [3])	IC50 (Glucocorticoid receptor [4])	IC50 (Glucocorticoid receptor [5])	IC50 (Glucocorticoid receptor [6])	Structure (SMILES)	IC50 (Glucocorticoid receptor [1])
1160 nM			29 nM			COc1cccc2c1-c1ccc(NS(C)(=O)=O)cc1C(c1ccc(F)cc1)O2 (stereo not drawn)	
673 nM				7 nM		COc1cccc2c1-c1ccc(NS(C)(=O)=O)cc1C(c1ccc(C)cc1)O2 (stereo not drawn)	
